Source: PubChem BioAssay (several laboratories)
CSN deneddyl inh = inhibitors of CSN-mediated cullin deneddylation, primary screen, biochemical, fluorescence polarization, uHTS; Purified CSN, SCF-Nedd8-OG deneddylation; inhibition, % at 12.5 µM; 0.38% of 360,000 active;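 active = pattern-corrected inhibition above about 35%, with an unprinted fluorescence ratio check between 0.5 and 1.5, limit read from the data, passing the limit was not always enough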;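 note: 0% = enzyme with substrate and 100% = substrate without enzyme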
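Assay system: Purified human Csn5 enzyme expressed in HEK293T cells | Amount: Enzyme 0.24 nM | Measured by: Fluorescence polarization readout | Medium: Tris/NaCl/DTT buffer, pH 7.5 | Compound dosing: One concentration, 12.5 µM, 0.25% DMSO | Times: 90 min incubation of compound, enzyme and substrate at room temperature | Control set: no-enzyme wells high, enzyme-with-substrate wells low | Read-out: % inhibition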
Rpn11 block = Rpn11 (PSMD14) deubiquitinase inhibitors, primary screen, biochemical, fluorescence polarization, uHTS; human 26S proteasome, Ub4-pepOG fluorescence polarization; 20S core pre-blocked with epoxomicin; inhibition, % at 20 µM; 26S proteasome non-ATPase regulatory subunit 14 (Homo sapiens), O00487; 0.59% of 360,000 active;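 active = inhibition at 20 µM, scaled to each plate's controls, above about 33%, limit read from the data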
IDE cell activ = human IDE activators in live cells, primary screen, fluorescence polarization, HEK cells, FAbeta-B substrate. FAbeta-B cleavage; 0% vehicle, 100% cell-free pure enzyme wells. 0.073% of 340,000 active. activation, % at 5.96 µM. Insulin-degrading enzyme (Homo sapiens), P14735;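 active = activation above the mean of all tested compounds plus 3 SD, set per screening campaign, cut at about 17% in these data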
HNF4A DNA FP = change in binding of human HNF4A to DNA, primary screen, biochemical, fluorescence polarization, FITC-DNA; Hepatocyte nuclear factor 4-alpha (Homo sapiens), P41235; 1 h; activity change, % at 10 µM; 0.3% of 360,000 active; AID 1224865, 2016; in the data active = activity change above about 30%, passing the limit was not always enough
TPT1 inh = Candida albicans TPT1 enzyme inhibitors, primary screen, biochemical, fluorescence polarization; 0.81% of 300,000 active; AID 1962, 2009; inhibition, % at 5 µM; recombinant caTPT1, FP RNA substrate dephosphorylation;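 active = inhibition above the mean of all tested compounds plus 3 SD, set per screening campaign, cut at about 24% in these data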;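 note: plate controls were DMSO alone for no effect and ferristatin control at 100 nM for full effect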
IDE inh = human IDE inhibitors in live cells, primary screen, fluorescence polarization, HEK cells, FAbetaB substrate | Insulin-degrading enzyme (Homo sapiens), P14735 | FAbetaB cleavage | inhibition, % at 5.59 µM | 0.41% of 320,000 active;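 active = percent inhibition above the average of all tested compounds plus 3 SD, set per screening campaign, cut at about 16% in these data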;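 note: IDE supplied by intact live HEK cells; FP after avidin binding of uncleaved biotin substrate so inhibition keeps polarization high; 0% = DMSO wells and 100% = 60 µM reference IDE inhibitor Ii1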
Rpn11 inh conf = Rpn11 (PSMD14) deubiquitinase inhibitors, confirmation, biochemical, fluorescence polarization, single concentration. shares compounds with Rpn11 block. purified human 26S proteasome, Ub4-pepOG fluorescence polarization; proteasome pretreated with epoxomicin. inhibition, % at 20 µM. 29% of 1,900 active. AID 602318, 2012
MMP-2 inh = MMP-2 enzyme inhibition, confirmation, counter-screen for RPN11 inhibitor project, biochemical, fluorescence, single concentration; 4% of 1,900 active; inhibition, % at 20 µM; recombinant MMP-2, FRET peptide cleavage fluorescence; shares compounds with Rpn11 block;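 note: human MMP-2 activated beforehand with APMA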
Thrombin inh = bovine thrombin protease inhibition, confirmation, counter-screen for Rpn11 inhibitor project, biochemical, fluorescence polarization, single concentration | 13% of 1,900 active | bovine thrombin cleavage of Ub4-pepOG | shares compounds with Rpn11 block | inhibition, % at 20 µM;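 active = mean inhibition at least 40% at 20 µM, or signal 3 deviations below plate average, so some actives read negative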;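 note: plate controls were thrombin with DMSO for no effect and buffer wells lacking thrombin for full effect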
Target sequence (P00735 whole entry, looked up): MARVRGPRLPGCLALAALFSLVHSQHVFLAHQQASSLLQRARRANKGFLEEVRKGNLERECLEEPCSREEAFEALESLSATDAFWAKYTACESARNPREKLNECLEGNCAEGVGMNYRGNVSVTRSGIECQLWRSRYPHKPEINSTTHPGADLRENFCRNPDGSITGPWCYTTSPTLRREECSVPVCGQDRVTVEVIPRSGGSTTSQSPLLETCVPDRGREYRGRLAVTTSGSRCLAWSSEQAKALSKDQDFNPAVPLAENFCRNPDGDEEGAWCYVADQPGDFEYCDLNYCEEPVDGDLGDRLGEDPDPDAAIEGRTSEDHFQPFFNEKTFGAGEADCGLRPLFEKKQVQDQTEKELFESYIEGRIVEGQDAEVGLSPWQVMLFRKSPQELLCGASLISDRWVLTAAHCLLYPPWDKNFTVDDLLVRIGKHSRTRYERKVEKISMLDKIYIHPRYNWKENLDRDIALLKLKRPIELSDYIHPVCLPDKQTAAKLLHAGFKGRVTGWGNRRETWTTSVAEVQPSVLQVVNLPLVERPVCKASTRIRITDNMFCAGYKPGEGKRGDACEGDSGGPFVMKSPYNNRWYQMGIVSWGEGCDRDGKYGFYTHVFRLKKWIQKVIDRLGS
An asterisk follows results filed as active; . = no result shown. Most compounds without a hit are left out; they make up all but 1.7% or so of the library. Cut-off read from the data, not from the text of the source, unless noted: active = inhibition above about 40%; inactive = the rest.

SMILES	CSN deneddyl inh	Rpn11 block	IDE cell activ	HNF4A DNA FP	TPT1 inh	IDE inh	Rpn11 inh conf	MMP-2 inh	Thrombin inh
C(=Nc1ccc(N2CCOCC2)cc1)c1c[nH]c2ccccc12	104	2	7	-1	0	8	.	.	.
S=C(NCc1ccco1)N1CCN(c2ccccc2Cl)CC1	-1	0	1	2	1	-7	.	.	.
CC(C)c1ccc(NC(=O)COc2nnc(-c3cccs3)c(-c3cccs3)n2)cc1	-2	32*	2	2	0	5	15	18	-1
CN(C)S(=O)(=O)c1cc(NC(=O)CN2CCc3ccccc32)ccc1Cl	-16	-3	6	1	-30	2	.	.	.
Oc1ccc(CN2CCCc3ccccc32)c2cccnc12	-3	44*	4	-1	-4	1	-11	-3	-14
O=C(COC(=O)c1ccc(S(=O)(=O)N2CCc3ccccc3C2)cc1)NC1CCS(=O)(=O)C1 (stereo not given)	1	49*	2	0	0	2	-12	25	-22
CCN(CC)c1ccc(/C=C2\C(=O)N(c3nnc(C)c(=O)[nH]3)N=C2C)cc1	10	44*	-9	-5	43*	5	49*	-29	29
Cc1cc(NC(=O)CN2C(=O)/C(=C/c3cccc(Br)c3)SC2=S)no1	-7	45*	0	17	4	-3	13	-73	-47
CSc1ccc(S(=O)(=O)N2CCC(C(=O)Nc3ccccc3C(F)(F)F)CC2)cc1	0	35*	2	-47	0	-2	4	-13	1
O=C(Nc1cccnc1)c1cccc(-c2cc3ccccc3oc2=O)c1	25	134*	-2	9	-1	-2	115*	14	15
N#C/C(=C\c1ccc(-c2cccc([N+](=O)[O-])c2)o1)C(=O)Nc1nc(-c2cccs2)cs1	4	59*	12	-3	3	4	-9	5	-20
CCCCN1C(=O)C(CC(=O)NCc2cccc3ccccc23)CC(C(=O)N2CCOCC2)=C1C (stereo not given)	-1	0	.	-1	.	.	.	.	.
Cc1cn([C@H]2C[C@H](O)[C@@H](CNC(=O)CNC(=O)CN)O2)c(=O)[nH]c1=O	5	1	.	6	.	.	.	.	.
COc1ccc(CNC(=O)C[C@H]2C[C@H](C(=O)N3CCCCC3)[C@@]3(CCc4ccccc4)c4[nH]c5cc(-c6ccco6)ccc5c4CCN3C2=O)cc1OC	14	56*	5	11	.	.	3	-2	-5
O=[N+]([O-])c1ccccc1N/N=C/c1c[nH]c2ccccc12	-4	-2	6	-2	2	-6	.	.	.
CCC/C(C#Cc1cc(OC)cc(OC)c1)=C1/c2ccccc2C(=O)N1c1ccccc1	-1	14	1	0	.	6	.	.	.
CN1CCC[C@H]1CCNc1ccc2c(=O)c3ccccc3n(C)c2c1	5	48*	-4	6	.	.	-9	6	-25
FC(F)Sc1ccc(NC(=S)NC2CCC(NC(=S)Nc3ccc(SC(F)F)cc3)CC2)cc1 (stereo not given)	7	143*	4	22	-5	-1	9	21	-1
CC(C)NC(=O)C1(C)CSCC(=O)N1Cc1cccc(C(F)(F)F)c1 (stereo not given)	0	.	.	9	.	.	.	.	.
CCN1CCN(Cc2ccc(NC(=O)c3ccc(C)c(NC(=O)c4csc(-c5ccncc5)n4)c3)cc2C(F)(F)F)CC1	3	55*	-8	6	-2	-5	39	-12	-7
CCCCN=C1NN=C(c2cc3ccccc3o2)CS1	8	46*	2	17	19	0	7	36	-13
CC(=O)N1C[C@H]2CON(C)[C@H]2C[C@H]1c1cccc(-c2cc(Cl)cc(Cl)c2)c1	-2	-1	.	3	.	.	.	.	.
O=C(CN1CCCC1)N/N=C/c1c(O)ccc2ccccc12	9	46*	-2	10	9	0	1	-19	-11
CCN(CC)S(=O)(=O)c1cc(OC)ccc1N=Nc1ccc(O)c2ncccc12	2	50*	-6	4	.	.	48*	43*	0
CCOCCCNC(=O)/C(C#N)=C/c1cc(C)c(O)c(C)c1	2	-1	1	0	-1	0	.	.	.
SMILES	CSN deneddyl inh	Rpn11 block	IDE cell activ	HNF4A DNA FP	TPT1 inh	IDE inh	Rpn11 inh conf	MMP-2 inh	Thrombin inh
CCOC(=O)c1c(C)[nH]c(C(=O)OCC(=O)N(CC(C)C)c2c(N)n(Cc3ccccc3)c(=O)[nH]c2=O)c1C	12	60*	-2	18	15	2	104*	-1	69*
CC(C)(C)c1ccc(SC2=C[C@@]3(O)CC[C@@H](O)[C@@](Sc4ccc(C(C)(C)C)cc4)(C2=O)[C@H]3O)cc1	1	.	.	-2	.	.	.	.	.
COc1cc(CCC(N)c2cccc(O)c2)cc(OC)c1OC (stereo not given)	7	5	-1	-1	.	.	.	.	.
CCOC(=O)N1CCN(C(=O)c2cc(OC)c(OC)c(OC)c2)CC1	-1	35*	5	6	-3	-4	-9	-19	3
O=C(NCC1CC1)c1cc2c(c(-c3cccc(-c4ccccc4F)c3)n1)[C@@H](CCO)N(C(=O)CC1CC1)C2	-4	.	.	2	.	.	.	.	.
O=C(COC(=O)c1cc2ccccc2cc1O)NC(=O)NCc1ccco1	8	44*	-1	-5	2	6	8	-14	3
CCCCC1CC(CSc2ncn[nH]2)OC1=O (stereo not given)	2	-2	1	-6	0	-1	.	.	.
COC(=O)[C@@]12C[C@@H](CC(=O)N3CCN(C(=O)c4ccco4)CC3)C(=O)N(Cc3ccccc3)C1=CCC(C)(C)C2	-1	.	.	0	.	.	.	.	.
Cn1cccc1CC(=O)N/N=C\c1c2ccccc2cc2ccccc12	7	11	2	9	-7	-4	.	.	.
